From PubChem
Runt-CBFb FRET = blocks binding of human RUNX1 Runt domain to CBFb | Cerulean-Runt/Venus-CBFb FRET ratio 530/480, 1 h | inhibition, % at 20 µM | 220,000 compounds, 0.46% hits | AID 1496;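 active = inhibition over about 50% at 20 µM in the single-dose screen, limit read from the data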;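 also: 0% = DMSO wells and 100% = excess unlabeled CBFb competitor control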
Target sequence (Q01196 whole entry, looked up, the tested form may be a part): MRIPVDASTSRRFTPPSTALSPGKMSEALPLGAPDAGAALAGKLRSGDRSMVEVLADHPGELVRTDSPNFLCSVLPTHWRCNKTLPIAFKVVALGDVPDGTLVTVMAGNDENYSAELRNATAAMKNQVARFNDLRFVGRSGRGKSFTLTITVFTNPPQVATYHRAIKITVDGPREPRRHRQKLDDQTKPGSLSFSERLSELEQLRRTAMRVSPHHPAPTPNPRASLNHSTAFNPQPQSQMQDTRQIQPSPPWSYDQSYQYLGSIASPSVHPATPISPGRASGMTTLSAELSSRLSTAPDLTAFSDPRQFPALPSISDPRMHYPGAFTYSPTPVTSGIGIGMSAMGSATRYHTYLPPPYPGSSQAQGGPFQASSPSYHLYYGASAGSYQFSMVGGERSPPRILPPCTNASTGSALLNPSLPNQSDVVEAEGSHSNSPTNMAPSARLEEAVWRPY
Target sequence (Q13951 whole entry, looked up, the tested form may be a part): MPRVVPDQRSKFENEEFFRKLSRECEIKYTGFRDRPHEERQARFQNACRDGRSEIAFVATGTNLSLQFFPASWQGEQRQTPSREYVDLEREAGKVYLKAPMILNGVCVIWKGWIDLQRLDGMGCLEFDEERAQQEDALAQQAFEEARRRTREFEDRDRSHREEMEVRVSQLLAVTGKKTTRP
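Doses: 20 µM compound in 1% DMSO | Material: Cerulean-labeled Runt domain protein | Amount: Each fluorescent fusion protein 100 nM | Schedule: Two 1 h room-temperature incubations shielded from light | Measured by: FRET fluorescence | Evaluation: Loss of energy transfer signal | Controls: Unlabeled CBFb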
RanGTP-Imp inh = disruptors of Ran-importin-beta complex formation – biochemical, FRET, CFP-Ran, YFP-importin-beta, homogeneous, primary screen; 300,000 compounds, 1.1% hits; cell-free CFP-Ran/YFP-importin-beta FRET ratio; inhibition, % (test concentration not listed);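 active = more than half of the replicate wells show a fall in the fluorescence ratio signal beyond about 16%, limit read from the data, passing the limit was not always enough; inconclusive = exactly half of the replicate wells pass the set limit; inactive = fewer than half of replicates pass the limit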;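 also: 0% = DMSO wells and 100% = Ran loaded with GDP instead of GTP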
Runt-SMMHC FRET = inhibitors of human RUNX1 Runt domain binding to CBFb-SMMHC; 220,000 compounds, 0.74% hits; Cerulean-Runt/Venus-CBFb-SMMHC FRET ratio 530/480, 1 h; inhibition, % at 20 µM; Q01196+Q13951;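 active = mean inhibition across duplicate retests at 20 µM reaching about 50%, limit read from the data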;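 also: 0% = DMSO wells and 100% = wells with excess untagged CBFb-SMMHC; inhibitors lower the FRET ratio by blocking Runt binding to CBFb-SMMHC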
Hck Nef HTS = blocks Nef-activated human Hck kinase; P08631; Recombinant Hck-YEEI plus Nef, Z-Lyte FRET kinase assay; inhibition, % at 20 µM; 220,000 compounds, 0.68% hits;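 active = Hck-Nef kinase inhibition above about 50%, limit read from the data; inactive = inhibition below that limit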;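 also: 0% = DMSO with Hck plus Nef and 100% = Hck alone without Nef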
* hit, by the source's call; u = inconclusive; x = no result shown; + = active, no number. Rows were chosen to be rich in hits. Some 1.8% of all compounds tested hit in one or more screens of this group.

SMILES	Runt-CBFb FRET	RanGTP-Imp inh	Runt-SMMHC FRET	Hck Nef HTS
CC(=O)c1ccc(N(CC(=O)NCc2ccc3c(c2)OCO3)C(=O)c2csnn2)cc1	x	-1.6	x	x
CC(=O)Nc1ccc(OCCC[n+]2ccccc2)cc1	-1.4	16.6*	-2.0	16.4
CCc1cc(=O)oc2cc(OC(=O)CN3C(=O)NC4(CCCC4)C3=O)ccc12	x	3.4	x	x
COc1ccc(NC(=O)CN2C(=O)NC(c3ccccc3)(c3ccccc3)C2=O)cc1OC	x	30.8*	x	x
Nc1nc2sc3c(c2c(=O)s1)CCCC3	1.0	-0.5	-0.1	1.5
O=C1c2ccccc2C(=O)N1CCc1nc2ccccc2c(=O)n1CCCn1ccnc1	0.3	25.0*	-1.9	-0.1
C/C(=C/CCC(C)C1CCC2(C)C3CCC4C(C)(C)C(=O)CCC4(C)C3=CCC12C)C(=O)O (stereo unspecified)	-0.3	0.2	0.7	25.8
COc1ccc(NC(=O)CSc2nc3ccccc3c(=O)n2Cc2cccs2)c(OC)c1	0.6	-8.4	-4.3	1.0
CC(CCc1ccccc1)NCC#N (stereo unspecified)	0.3	11.1	0.5	17.2
CN(C)c1cc(=O)n2c(n1)SCCC2	x	71.7*	-1.9	-0.4
Cc1nnc(SCc2nnc(-c3cccs3)o2)s1	1.0	174.7*	-1.5	-2.0
CCOC(=O)c1cc2c(=O)n3ccccc3nc2n(CC2CCCO2)c1=NC(C)=O (stereo unspecified)	42.3	70.9*	58.7*	192.9*
CCOC(=O)c1c(NC(=O)c2ccc(S(=O)(=O)N3CCOCC3)cc2)sc2c1CCN(C(C)C)C2	x	7.0	x	x
COc1cc(/C=C(\C#N)C(=O)Nc2cccc3ncccc23)ccc1O	84.5*	62.8*	91.7*	6.9
O=C(C1CCN(S(=O)(=O)c2ccccc2)CC1)N1CCCCC1	x	4.9	x	x
CN1CCc2c(sc(/N=C/c3cccs3)c2C(N)=O)C1	80.6*	u	65.0*	7.2
CCOC(=O)CC(=O)CSc1nc2ccc(C)cc2cc1C#N	11.4	x	-46.6	1.7
Cc1cc(N2C(=O)C(O)=C(C(=O)c3cc4ccccc4o3)C2c2cccs2)no1 (stereo unspecified)	x	42.3*	x	x
Cc1ccc(/C=C2\Oc3c(ccc(O)c3CN3CCN(CCO)CC3)C2=O)cc1	3.4	35.4*	90.0*	0.2
Cc1ccc(S(=O)(=O)Oc2ccc(/C=N/NC(=O)c3cccnc3)cc2)cc1	-3.7	0.1	2.1	16.6
Cc1ccc2nc3c(cc(C#N)c(=N)n3CC3CCCO3)c(=O)n2c1 (stereo unspecified)	10.8	x	42.1	x
O=c1nc(/C=C/c2ccc(-c3ccc(F)cc3)o2)cc(C(F)(F)F)[nH]1	106.1*	-75.6	80.9*	7.3
COc1ccc(C(=O)O)cc1S(=O)(=O)NC(C)(C)C	0.4	2.7	0.1	36.6
CC(C)[C@H](NC(=O)OCc1ccccc1)C(=O)OCc1cc(=O)oc2cc(O)ccc12	x	2.4	x	x
Cc1cccc(C(=O)NCC(=O)N2CCOCC2)c1	x	7.6	x	x
SMILES	Runt-CBFb FRET	RanGTP-Imp inh	Runt-SMMHC FRET	Hck Nef HTS
CC(=O)N(/N=C1\Sc2ccccc2C1=O)c1ccc(C)cc1C	18.1	3.4	6.7	5.0
CC(C)OCCCn1c(-c2ccco2)nc2nc3ccccc3nc21	34.1	u	x	131.5*
O=c1c2ccccc2nc(-c2ccccc2)n1Cc1ccco1	4.5	-2.1	7.3	1.9
CCn1c(C)cc2c(c1=O)C(c1ccccc1Br)C(C#N)=C(N)O2 (stereo unspecified)	3.8	48.2*	8.6	1.8
CNC(=O)/C(C#N)=C/c1c(N2CCN(c3ccccc3)CC2)nc2c(C)cccn2c1=O	x	19.0*	x	x
CCOc1ccc(S(=O)(=O)N(CC(=O)N2CCC(C(N)=O)CC2)c2ccc(F)cc2)cc1	x	26.9*	x	x
Cc1cc(Cl)ccc1Oc1nccc(N(C)C)c1C#N	-2.1	6.9	-7.9	0.2
Cc1ccc(Cn2cccc(-c3nc4ccccc4s3)c2=O)cc1	49.5	u	133.7*	123.3*
Cn1cccc1CC(=O)NNC(=S)NC(=O)c1ccc(F)cc1	10.7	4.8	-4.0	-5.8
O=C(Oc1ccc2c(c1)O/C(=C\c1ccncc1)C2=O)c1cccs1	-115.8	-134.9	-80.6	37.4
CC(NC(=O)OCc1ccccc1)C(=O)Oc1cc2oc(=O)cc(-c3ccccc3)c2cc1Cl (stereo unspecified)	18.9	-5.9	60.1*	1.3
O=C(O)/C=C/c1coc2ccccc2c1=O	1.6	35.4*	2.7	0.4
COCc1cnc(C)nc1N	-1.4	-0.2	-0.1	12.4
CN1CCN(Cc2c(O)ccc3cc(-c4ccccn4)c(=O)oc23)CC1	19.0	143.8*	90.8*	16.3
COc1cc(/C=N/OCC(=O)Nc2cc(C)cc(C)c2)ccc1OCc1ccc(Cl)cc1	4.5	25.5*	17.7	-1.8
CN(C)S(=O)(=O)c1ccc(N2CCCC2)c(C(=O)Nc2ccccc2Br)c1	x	7.0	x	x
Cc1nc2nc(C)c(NS(=O)(=O)c3ccc(CC(C)C)cc3)c(=O)n2[nH]1	x	1.6	x	x
O=C(NC(=S)N1CCCCC1c1cccnc1)c1ccc(Br)cc1 (stereo unspecified)	x	32.5*	x	x
O=C(N/N=C\c1cc2c(cc1Cl)OCO2)c1cccs1	x	-2.9	x	x
O=c1[nH]c2ccccc2nc1/C=C/c1ccc(F)cc1	15.5	37.6*	49.5	-0.6
Brc1ccc(-c2nc(N/N=C/c3cccnc3)c3ccccc3n2)cc1	-11.5	-3.4	-8.8	-4.5
Cc1ccc(C2C(C#N)=C(N)SC(N)=C2C#N)c(C)c1	9.8	46.7*	27.0	2.6
Cc1ccc(S(=O)(=O)c2cc3c(=O)n4ccccc4nc3n(CC3CCCO3)c2=N)cc1 (stereo unspecified)	x	x	x	4.2
Cc1cc(C)c2cc(C#N)c(NCCNC(=S)NCCCN3CCOCC3)nc2c1	23.1	5.4	42.9	29.1
O=c1cc(-c2ccccc2)c2cc(Cl)c(O)c(CN3CCOCC3)c2o1	-18.9	3.6	81.2	-24.2
SMILES	Runt-CBFb FRET	RanGTP-Imp inh	Runt-SMMHC FRET	Hck Nef HTS
CC(C)Sc1nc(-c2cccs2)nc2c1c(=O)n(C)c(=O)n2C	0.1	x	-3.7	53.2*
COc1ccc(CCNC(=O)c2cc3c(=O)n4cccc(C)c4nc3n(Cc3ccco3)c2=N)cc1OC	x	53.4*	x	x
COc1ccc(N(C)S(=O)(=O)c2cccc(C(=O)N3CCN(S(=O)(=O)c4ccc(C)cc4)CC3)c2)cc1	x	-1.6	x	x
CCCc1ccc2oc(C(=O)NCCCN3CCOCC3)c(C)c2c1	x	0.8	x	x
CCN1CCc2c(sc(NC(=O)Nc3ccc(Cl)c(Cl)c3)c2C(N)=O)C1	4.0	x	77.2*	0.7
CN1/C(=C\C=C(/C#N)C(=O)Nc2ccc(Cl)cc2)C(C)(C)c2ccccc21	-1.2	27.6*	63.1	-2.7
Cc1ccc(NC(=O)C2CCCN2C(=O)NC2CCCCC2)cc1F (stereo unspecified)	x	0.9	x	x
